Test system: HEK-293T
Assay: Multiplex assay against HEK293T
Assay type: toxicity, cell-based
Conditions: human
In short: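 Phenotypes for tubulin, mitochondrial mass and membrane permeability are expressed as per cents of healthy-nucleus cells. Cells were stained live at seeding with Hoechst33342, BioTracker Green Microtubule Cytoskeleton Dye, MitoTracker Red and Annexin V Alexa Fluor 680, then imaged after compound addition on a CQ1 microscope at 37°C and 5% CO2. Machine-learning gating in CellPathfinder separated Hoechst high-intensity objects from normal cells, divided normal cells by nuclear state (healthy, pyknosed, fragmented) and divided pyknosed cells into mitotic or apoptotic.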

[1] = 12 h, 1 µM, compound concentration 1 uM, replicate 1
[2] = 12 h, 1 µM, compound concentration 1 uM, replicate 2
[3] = 12 h, 10 µM, compound concentration 10 uM, replicate 1
[4] = 12 h, 10 µM, compound concentration 10 uM, replicate 2
[5] = 24 h, 1 µM, compound concentration 1 uM, replicate 1
[6] = 24 h, 1 µM, compound concentration 1 uM, replicate 2
[7] = 24 h, 10 µM, compound concentration 10 uM, replicate 1
[8] = 24 h, 10 µM, compound concentration 10 uM, replicate 2
[9] = 48 h, 1 µM, compound concentration 1 uM, replicate 1
[10] = 48 h, 1 µM, compound concentration 1 uM, replicate 2
[11] = 48 h, 10 µM, compound concentration 10 uM, replicate 1
[12] = 48 h, 10 µM, compound concentration 10 uM, replicate 2

## COc1ccc2c(c1)C(C(=O)N(Cc1ccc(N(C)C)cc1)c1ccc(C(C)C)cc1)CCC2.Cl (stereo not drawn)
[1]
  Population Apoptotic (%): 30%
  Population Fragmented Nuclei (%): 6%
  Population Healthy Nuclei (%): 80%
  Population Hoechst High Intensity Objects (%): 7%
  Population Membrane Permeable-Phenotype (%): 0%
  Population Mitochondria Different-Phenotype (%): 39%
  Population Mitotic Cells (%): 70%
  Population Normal (%): 92%
  Population Pyknosed Nuclei (%): 13%
  Population Tubulin-Different-Phenotype (%): 27%
  Total Cell Count: 413
[2]
  Population Apoptotic (%): 43%
  Population Fragmented Nuclei (%): 5%
  Population Healthy Nuclei (%): 79%
  Population Hoechst High Intensity Objects (%): 4%
  Population Mitochondria Different-Phenotype (%): 61%
  Population Mitotic Cells (%): 56%
  Population Normal (%): 95%
  Population Pyknosed Nuclei (%): 14%
  Population Tubulin-Different-Phenotype (%): 23%
  Total Cell Count: 330
[3]
  Population Apoptotic (%): 60%
  Population Fragmented Nuclei (%): 9%
  Population Healthy Nuclei (%): 78%
  Population Hoechst High Intensity Objects (%): 10%
  Population Membrane Permeable-Phenotype (%): 0%
  Population Mitochondria Different-Phenotype (%): 60%
  Population Mitotic Cells (%): 39%
  Population Normal (%): 89%
  Population Pyknosed Nuclei (%): 11%
  Population Tubulin-Different-Phenotype (%): 64%
  Total Cell Count: 383
[4]
  Population Apoptotic (%): 63%
  Population Fragmented Nuclei (%): 4%
  Population Healthy Nuclei (%): 77%
  Population Hoechst High Intensity Objects (%): 6%
  Population Mitochondria Different-Phenotype (%): 75%
  Population Mitotic Cells (%): 36%
  Population Normal (%): 93%
  Population Pyknosed Nuclei (%): 17%
  Population Tubulin-Different-Phenotype (%): 57%
  Total Cell Count: 361
[5]
  Population Apoptotic (%): 31%
  Population Fragmented Nuclei (%): 9%
  Population Healthy Nuclei (%): 81%
  Population Hoechst High Intensity Objects (%): 3%
  Population Membrane Permeable-Phenotype (%): 0%
  Population Mitochondria Different-Phenotype (%): 20%
  Population Mitotic Cells (%): 68%
  Population Normal (%): 96%
  Population Pyknosed Nuclei (%): 8%
  Population Tubulin-Different-Phenotype (%): 13%
  Total Cell Count: 567
[6]
  Population Apoptotic (%): 60%
  Population Fragmented Nuclei (%): 7%
  Population Healthy Nuclei (%): 79%
  Population Hoechst High Intensity Objects (%): 6%
  Population Mitochondria Different-Phenotype (%): 33%
  Population Mitotic Cells (%): 40%
  Population Normal (%): 93%
  Population Pyknosed Nuclei (%): 13%
  Population Tubulin-Different-Phenotype (%): 11%
  Total Cell Count: 399
[7]
  Population Apoptotic (%): 35%
  Population Fragmented Nuclei (%): 9%
  Population Healthy Nuclei (%): 73%
  Population Hoechst High Intensity Objects (%): 10%
  Population Membrane Permeable-Phenotype (%): 1%
  Population Mitochondria Different-Phenotype (%): 51%
  Population Mitotic Cells (%): 64%
  Population Normal (%): 89%
  Population Pyknosed Nuclei (%): 17%
  Population Tubulin-Different-Phenotype (%): 70%
  Total Cell Count: 409
[8]
  Population Apoptotic (%): 45%
  Population Fragmented Nuclei (%): 7%
  Population Healthy Nuclei (%): 76%
  Population Hoechst High Intensity Objects (%): 6%
  Population Membrane Permeable-Phenotype (%): 0%
  Population Mitochondria Different-Phenotype (%): 60%
  Population Mitotic Cells (%): 55%
  Population Normal (%): 93%
  Population Pyknosed Nuclei (%): 16%
  Population Tubulin-Different-Phenotype (%): 60%
  Total Cell Count: 389
[9]
  Population Apoptotic (%): 20%
  Population Fragmented Nuclei (%): 12%
  Population Healthy Nuclei (%): 80%
  Population Hoechst High Intensity Objects (%): 1%
  Population Membrane Permeable-Phenotype (%): 1%
  Population Mitochondria Different-Phenotype (%): 10%
  Population Mitotic Cells (%): 79%
  Population Normal (%): 98%
  Population Pyknosed Nuclei (%): 6%
  Population Tubulin-Different-Phenotype (%): 10%
  Total Cell Count: 968
[10]
  Population Apoptotic (%): 46%
  Population Healthy Nuclei (%): 81%
  Population Hoechst High Intensity Objects (%): 4%
  Population Membrane Permeable-Phenotype (%): 0%
  Population Mitochondria Different-Phenotype (%): 17%
  Population Mitotic Cells (%): 53%
  Population Normal (%): 95%
  Population Tubulin-Different-Phenotype (%): 15%
  Total Cell Count: 631
[11]
  Population Apoptotic (%): 59%
  Population Fragmented Nuclei (%): 15%
  Population Healthy Nuclei (%): 75%
  Population Hoechst High Intensity Objects (%): 9%
  Population Membrane Permeable-Phenotype (%): 6%
  Population Mitochondria Different-Phenotype (%): 25%
  Population Mitotic Cells (%): 40%
  Population Normal (%): 90%
  Population Pyknosed Nuclei (%): 9%
  Population Tubulin-Different-Phenotype (%): 53%
  Total Cell Count: 558
[12]
  Population Apoptotic (%): 36%
  Population Fragmented Nuclei (%): 11%
  Population Healthy Nuclei (%): 79%
  Population Hoechst High Intensity Objects (%): 3%
  Population Membrane Permeable-Phenotype (%): 2%
  Population Mitochondria Different-Phenotype (%): 24%
  Population Mitotic Cells (%): 63%
  Population Normal (%): 96%
  Population Pyknosed Nuclei (%): 8%
  Population Tubulin-Different-Phenotype (%): 50%
  Total Cell Count: 482

## Cc1nc2ccc(Oc3ccc(F)cc3)cc2c(=O)n1C[C@H]1CCCN(C(C)C)C1.Cl
[1]
  Population Apoptotic (%): 40%
  Population Fragmented Nuclei (%): 7%
  Population Healthy Nuclei (%): 80%
  Population Hoechst High Intensity Objects (%): 6%
  Population Membrane Permeable-Phenotype (%): 0%
  Population Mitochondria Different-Phenotype (%): 50%
  Population Mitotic Cells (%): 60%
  Population Normal (%): 93%
  Population Pyknosed Nuclei (%): 11%
  Population Tubulin-Different-Phenotype (%): 42%
  Total Cell Count: 381
[2]
  Population Apoptotic (%): 61%
  Population Fragmented Nuclei (%): 5%
  Population Healthy Nuclei (%): 70%
  Population Hoechst High Intensity Objects (%): 27%
  Population Mitochondria Different-Phenotype (%): 69%
  Population Mitotic Cells (%): 38%
  Population Normal (%): 72%
  Population Pyknosed Nuclei (%): 24%
  Population Tubulin-Different-Phenotype (%): 34%
  Total Cell Count: 204
[3]
  Population Apoptotic (%): 54%
  Population Fragmented Nuclei (%): 7%
  Population Healthy Nuclei (%): 78%
  Population Hoechst High Intensity Objects (%): 17%
  Population Membrane Permeable-Phenotype (%): 0%
  Population Mitochondria Different-Phenotype (%): 81%
  Population Mitotic Cells (%): 45%
  Population Normal (%): 82%
  Population Pyknosed Nuclei (%): 13%
  Population Tubulin-Different-Phenotype (%): 76%
  Total Cell Count: 405
[4]
  Population Apoptotic (%): 61%
  Population Fragmented Nuclei (%): 8%
  Population Healthy Nuclei (%): 74%
  Population Hoechst High Intensity Objects (%): 20%
  Population Mitochondria Different-Phenotype (%): 94%
  Population Mitotic Cells (%): 38%
  Population Normal (%): 79%
  Population Pyknosed Nuclei (%): 17%
  Population Tubulin-Different-Phenotype (%): 73%
  Total Cell Count: 310
[5]
  Population Apoptotic (%): 31%
  Population Fragmented Nuclei (%): 11%
  Population Healthy Nuclei (%): 80%
  Population Hoechst High Intensity Objects (%): 4%
  Population Membrane Permeable-Phenotype (%): 0%
  Population Mitochondria Different-Phenotype (%): 36%
  Population Mitotic Cells (%): 68%
  Population Normal (%): 95%
  Population Pyknosed Nuclei (%): 8%
  Population Tubulin-Different-Phenotype (%): 27%
  Total Cell Count: 553
[6]
  Population Apoptotic (%): 37%
  Population Healthy Nuclei (%): 72%
  Population Hoechst High Intensity Objects (%): 22%
  Population Mitochondria Different-Phenotype (%): 52%
  Population Mitotic Cells (%): 62%
  Population Normal (%): 77%
  Population Pyknosed Nuclei (%): 16%
  Population Tubulin-Different-Phenotype (%): 20%
  Total Cell Count: 281
[7]
  Population Apoptotic (%): 49%
  Population Fragmented Nuclei (%): 10%
  Population Healthy Nuclei (%): 73%
  Population Hoechst High Intensity Objects (%): 12%
  Population Membrane Permeable-Phenotype (%): 3%
  Population Mitochondria Different-Phenotype (%): 67%
  Population Mitotic Cells (%): 50%
  Population Normal (%): 87%
  Population Pyknosed Nuclei (%): 15%
  Population Tubulin-Different-Phenotype (%): 70%
  Total Cell Count: 525
[8]
  Population Apoptotic (%): 68%
  Population Fragmented Nuclei (%): 11%
  Population Healthy Nuclei (%): 75%
  Population Hoechst High Intensity Objects (%): 23%
  Population Membrane Permeable-Phenotype (%): 0%
  Population Mitochondria Different-Phenotype (%): 88%
  Population Mitotic Cells (%): 31%
  Population Normal (%): 76%
  Population Pyknosed Nuclei (%): 12%
  Population Tubulin-Different-Phenotype (%): 68%
  Total Cell Count: 334
[9]
  Population Apoptotic (%): 27%
  Population Fragmented Nuclei (%): 19%
  Population Healthy Nuclei (%): 75%
  Population Hoechst High Intensity Objects (%): 1%
  Population Membrane Permeable-Phenotype (%): 1%
  Population Mitochondria Different-Phenotype (%): 22%
  Population Mitotic Cells (%): 72%
  Population Normal (%): 98%
  Population Pyknosed Nuclei (%): 5%
  Population Tubulin-Different-Phenotype (%): 14%
  Total Cell Count: 901
[10]
  Population Apoptotic (%): 60%
  Population Fragmented Nuclei (%): 13%
  Population Healthy Nuclei (%): 80%
  Population Hoechst High Intensity Objects (%): 7%
  Population Membrane Permeable-Phenotype (%): 0%
  Population Mitochondria Different-Phenotype (%): 36%
  Population Mitotic Cells (%): 39%
  Population Normal (%): 92%
  Population Pyknosed Nuclei (%): 6%
  Total Cell Count: 380
[11]
  Population Apoptotic (%): 47%
  Population Fragmented Nuclei (%): 15%
  Population Healthy Nuclei (%): 74%
  Population Hoechst High Intensity Objects (%): 11%
  Population Membrane Permeable-Phenotype (%): 2%
  Population Mitochondria Different-Phenotype (%): 60%
  Population Mitotic Cells (%): 52%
  Population Normal (%): 88%
  Population Pyknosed Nuclei (%): 9%
  Population Tubulin-Different-Phenotype (%): 62%
  Total Cell Count: 754
[12]
  Population Apoptotic (%): 67%
  Population Fragmented Nuclei (%): 17%
  Population Healthy Nuclei (%): 72%
  Population Hoechst High Intensity Objects (%): 22%
  Population Membrane Permeable-Phenotype (%): 0%
  Population Mitochondria Different-Phenotype (%): 69%
  Population Mitotic Cells (%): 32%
  Population Normal (%): 78%
  Population Tubulin-Different-Phenotype (%): 58%
  Total Cell Count: 459
